Tests used:
[1] = target: T1, Nitric oxide synthase, inducible (Mus musculus) (UniProt P29477); experiment: Nitric oxide (NO) formation during oxidation of NADPH and O2, catalyzed by NOS II detected spectrophotometrically using hemoglobin assay.; type: functional
T1 sequence (whole entry): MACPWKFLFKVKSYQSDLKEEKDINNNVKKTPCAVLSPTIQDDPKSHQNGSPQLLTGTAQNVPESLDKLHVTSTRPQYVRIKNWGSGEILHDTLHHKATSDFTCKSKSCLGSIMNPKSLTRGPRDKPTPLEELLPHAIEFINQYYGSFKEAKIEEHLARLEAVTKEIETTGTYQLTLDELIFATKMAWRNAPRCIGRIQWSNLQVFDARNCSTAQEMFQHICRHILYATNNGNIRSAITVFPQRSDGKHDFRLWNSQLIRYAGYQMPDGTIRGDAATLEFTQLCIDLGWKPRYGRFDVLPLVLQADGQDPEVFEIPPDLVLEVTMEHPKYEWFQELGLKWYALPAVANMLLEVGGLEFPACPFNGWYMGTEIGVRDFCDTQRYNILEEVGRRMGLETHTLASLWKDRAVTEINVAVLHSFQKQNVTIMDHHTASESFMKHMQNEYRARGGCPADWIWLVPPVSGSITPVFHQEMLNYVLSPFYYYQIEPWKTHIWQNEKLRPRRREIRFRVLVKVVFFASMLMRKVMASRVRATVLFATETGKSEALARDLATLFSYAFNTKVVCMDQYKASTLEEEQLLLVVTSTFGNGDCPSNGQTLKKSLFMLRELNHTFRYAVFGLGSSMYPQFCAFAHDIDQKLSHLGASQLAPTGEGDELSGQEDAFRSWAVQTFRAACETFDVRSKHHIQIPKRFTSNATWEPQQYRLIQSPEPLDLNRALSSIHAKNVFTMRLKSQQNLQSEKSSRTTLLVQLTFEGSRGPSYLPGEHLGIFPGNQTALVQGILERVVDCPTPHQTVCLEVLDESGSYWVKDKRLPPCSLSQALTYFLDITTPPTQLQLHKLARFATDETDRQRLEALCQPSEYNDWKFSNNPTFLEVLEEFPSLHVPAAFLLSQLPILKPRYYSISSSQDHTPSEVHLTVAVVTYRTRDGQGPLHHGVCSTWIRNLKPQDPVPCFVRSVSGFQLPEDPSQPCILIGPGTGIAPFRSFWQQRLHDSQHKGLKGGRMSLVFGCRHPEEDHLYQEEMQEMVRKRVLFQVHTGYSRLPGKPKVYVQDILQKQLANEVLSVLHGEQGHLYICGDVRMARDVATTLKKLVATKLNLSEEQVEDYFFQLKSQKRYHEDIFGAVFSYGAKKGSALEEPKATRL
How it was run: (§1)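 Purified recombinant NOS II (E. coli) at 20-30 nM was run at 37 °C in 50 mM HEPES pH 7.4 with 1 mM NADPH, 100 μM BH4, 5 mM DTT, 100 U/mL SOD, 100 U/mL catalase, 12-15 μM oxyhemoglobin and 500 μM substrate, against a buffer reference. The initial rate was followed at 401 nm (ε 34 mM⁻¹ cm⁻¹), or at 577 nm for strongly absorbing compounds (ε 14.5). Values are means ± SD of three to eight experiments.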

[2] = target: T2, Nitric oxide synthase 3 (Mus musculus) (UniProt P70313); experiment: Nitric oxide (NO) formation during oxidation of NADPH and O2, catalyzed by NOS III was detected spectrophotometrically using hemoglobin assay; type: functional
T2 sequence (whole entry): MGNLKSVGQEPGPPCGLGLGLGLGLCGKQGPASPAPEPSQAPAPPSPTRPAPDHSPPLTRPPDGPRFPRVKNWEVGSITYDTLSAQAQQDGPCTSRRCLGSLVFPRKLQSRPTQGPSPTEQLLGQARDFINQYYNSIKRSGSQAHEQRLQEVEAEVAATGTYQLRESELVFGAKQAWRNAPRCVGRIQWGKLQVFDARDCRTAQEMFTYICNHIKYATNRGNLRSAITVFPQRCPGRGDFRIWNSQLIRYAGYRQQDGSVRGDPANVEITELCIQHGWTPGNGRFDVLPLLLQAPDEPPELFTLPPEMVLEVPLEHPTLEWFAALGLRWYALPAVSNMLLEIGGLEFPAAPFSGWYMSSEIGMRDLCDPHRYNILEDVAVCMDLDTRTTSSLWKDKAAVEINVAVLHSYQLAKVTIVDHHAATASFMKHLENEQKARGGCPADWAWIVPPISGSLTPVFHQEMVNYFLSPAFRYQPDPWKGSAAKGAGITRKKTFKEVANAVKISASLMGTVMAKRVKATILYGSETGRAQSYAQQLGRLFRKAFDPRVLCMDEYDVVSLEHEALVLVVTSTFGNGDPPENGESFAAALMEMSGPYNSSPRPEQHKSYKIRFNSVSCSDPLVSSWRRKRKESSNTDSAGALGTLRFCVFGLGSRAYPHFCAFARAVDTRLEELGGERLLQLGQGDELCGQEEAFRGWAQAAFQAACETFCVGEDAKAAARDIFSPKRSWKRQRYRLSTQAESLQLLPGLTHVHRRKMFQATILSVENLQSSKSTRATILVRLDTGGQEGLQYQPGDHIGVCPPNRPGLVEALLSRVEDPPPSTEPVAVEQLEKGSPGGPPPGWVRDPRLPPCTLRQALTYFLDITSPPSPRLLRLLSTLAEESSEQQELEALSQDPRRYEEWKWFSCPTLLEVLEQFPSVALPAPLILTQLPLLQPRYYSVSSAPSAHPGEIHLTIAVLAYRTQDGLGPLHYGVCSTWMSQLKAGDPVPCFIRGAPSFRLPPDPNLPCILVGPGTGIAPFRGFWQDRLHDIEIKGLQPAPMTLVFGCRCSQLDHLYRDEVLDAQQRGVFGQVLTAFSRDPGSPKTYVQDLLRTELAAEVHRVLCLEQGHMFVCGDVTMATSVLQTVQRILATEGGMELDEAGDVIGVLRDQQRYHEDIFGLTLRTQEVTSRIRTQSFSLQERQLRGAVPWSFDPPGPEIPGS
How it was run: (§2)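 Hemoglobin assay with purified recombinant NOS I (rat brain, expressed in S. cerevisiae) or NOS III (E. coli), at 37 °C in 50 mM HEPES pH 7.4. The mix held 1 mM NADPH, 100 μM BH4, 5 mM DTT, SOD/catalase, oxyhemoglobin, 1 mM CaCl2, 10 μg/mL CaM and 500 μM substrate. Methemoglobin formation was read at 401 nm. Activity is given as percent of that with 500 μM NOHA, from three to five experiments.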

[3] = target: Nitric oxide synthase 1 (Rattus norvegicus) (UniProt P29476); experiment: Nitric oxide (NO) formation during oxidation of NADPH and O2, catalyzed by NOS I was detected spectrophotometrically using hemoglobin assay; type: functional; how it was run: as §2
[4] = target: T1, Nitric oxide synthase, inducible (Mus musculus); experiment: (§3) Kinetic constant for NO formation during transformation of oxyhemoglobin to methemoglobin using NADPH and molecular Oxygen in the presence of (NOS II); type: functional
How it was run: (§4)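 Recombinant NOS II (E. coli-expressed, purified) assayed at 37 °C in 50 mM HEPES pH 7.4 with 1 mM NADPH, 100 μM BH4, 5 mM DTT, SOD and catalase (100 U/mL each), and 12-15 μM oxyhemoglobin. Substrate was varied from 5 μM to 2.5 mM. Enzyme level was set to keep oxyhemoglobin conversion below 30%. Kinetic constants come from the initial methemoglobin formation rate at 401 nm; three to four experiments.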

[5] = target: T1, Nitric oxide synthase, inducible (Mus musculus); experiment: Nitric oxide (NO) formation during oxidation by NADPH and O2, catalyzed by NOS II was detected spectrophotometrically using hemoglobin assay; type: functional; how it was run: as §1
[6] = target: T1, Nitric oxide synthase, inducible (Mus musculus); experiment: as §3; how it was run: as §4
[7] = target: T1, Nitric oxide synthase, inducible (Mus musculus); experiment: Nitric oxide (NO) formation during oxidation of NADPH and O2, catalyzed by NOS II was detected spectrophotometrically using hemoglobin assay; type: functional; how it was run: as §1

Sequence of Nitric oxide synthase 1 (Rattus norvegicus) (P29476 whole entry): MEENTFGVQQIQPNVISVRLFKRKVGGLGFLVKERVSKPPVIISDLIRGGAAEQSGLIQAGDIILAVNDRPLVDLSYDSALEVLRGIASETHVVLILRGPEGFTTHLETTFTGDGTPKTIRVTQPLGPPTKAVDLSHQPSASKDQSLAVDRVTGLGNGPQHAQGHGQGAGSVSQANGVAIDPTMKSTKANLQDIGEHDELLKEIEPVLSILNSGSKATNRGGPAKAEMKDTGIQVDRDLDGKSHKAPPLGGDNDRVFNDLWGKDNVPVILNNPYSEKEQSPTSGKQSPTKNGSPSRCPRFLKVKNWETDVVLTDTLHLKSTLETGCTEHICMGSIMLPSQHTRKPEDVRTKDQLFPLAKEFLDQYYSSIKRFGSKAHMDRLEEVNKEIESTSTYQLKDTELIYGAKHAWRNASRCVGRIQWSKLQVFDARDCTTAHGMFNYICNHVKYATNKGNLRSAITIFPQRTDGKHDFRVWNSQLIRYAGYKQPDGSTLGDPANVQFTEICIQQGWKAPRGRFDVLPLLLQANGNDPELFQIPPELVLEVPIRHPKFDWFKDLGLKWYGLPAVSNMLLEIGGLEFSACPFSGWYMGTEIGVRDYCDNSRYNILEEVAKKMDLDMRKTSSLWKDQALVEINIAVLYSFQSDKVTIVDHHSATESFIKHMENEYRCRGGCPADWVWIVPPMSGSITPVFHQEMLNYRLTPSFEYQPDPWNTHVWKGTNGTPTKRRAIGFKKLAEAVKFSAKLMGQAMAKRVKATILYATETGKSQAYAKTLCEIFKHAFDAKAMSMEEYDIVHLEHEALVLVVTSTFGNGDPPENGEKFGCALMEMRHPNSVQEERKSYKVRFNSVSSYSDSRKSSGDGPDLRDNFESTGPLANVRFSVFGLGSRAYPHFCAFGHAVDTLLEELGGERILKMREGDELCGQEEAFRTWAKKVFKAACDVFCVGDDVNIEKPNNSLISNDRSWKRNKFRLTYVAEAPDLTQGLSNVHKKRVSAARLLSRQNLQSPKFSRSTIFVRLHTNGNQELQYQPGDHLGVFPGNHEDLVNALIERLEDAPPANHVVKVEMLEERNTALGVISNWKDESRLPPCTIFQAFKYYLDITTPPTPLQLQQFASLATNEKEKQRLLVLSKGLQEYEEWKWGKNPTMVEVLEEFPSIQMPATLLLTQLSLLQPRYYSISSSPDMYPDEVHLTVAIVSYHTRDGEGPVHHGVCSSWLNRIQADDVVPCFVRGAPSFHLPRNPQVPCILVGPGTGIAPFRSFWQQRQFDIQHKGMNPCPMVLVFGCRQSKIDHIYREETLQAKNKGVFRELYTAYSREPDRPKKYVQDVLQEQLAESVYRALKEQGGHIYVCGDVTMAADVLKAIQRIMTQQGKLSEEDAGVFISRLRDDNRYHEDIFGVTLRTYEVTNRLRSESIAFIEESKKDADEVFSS

SMILES	NOHA [1]	also measured
COc1ccc(N/C(C)=N/O)cc1	< 0.2%	
N/C(=N/c1ccccc1Cl)NO	5%	
N/C(=N/c1cccc(C(F)(F)F)c1)NO	2.5%	
N/C(=N/c1cccc(CO)c1)NO	6%	NOHA [2]: < 0.2%; NOHA [3]: < 0.2%
N/C(=N/c1ccc2c[nH]nc2c1)NO	2.5%	
COc1ccc(C(=N)NO)cc1	< 0.2%	
N/C(=N\O)c1ccccc1	< 0.2%	
N=C(NO)NCc1ccccc1	15%	
ON=C(Nc1ccccc1)Nc1ccccc1	< 0.2%	
O/N=C/c1ccc(Cl)cc1	< 0.2%	
C/C(=N/c1ccc(Cl)cc1)NO	< 0.2%	
N/C(=N/c1ccc(O)cc1)NO	16.5%	k cat [4]: 1.83 s⁻¹; NOHA [2]: < 0.2%; NOHA [3]: 8.5%
N/C(=N/c1ccc(OCC(=O)O)cc1)NO	< 0.2%	
N/C(=N/c1ccc(F)cc1)NO	41%	k cat [4]: 5.83 s⁻¹; NOHA [2]: < 0.2%; NOHA [3]: 4.5%
N=C(NO)Nc1cccc(CN)c1	1.5%	
COc1ccc(NC(=N)NO)cc1	8%	k cat [4]: 2.42 s⁻¹; NOHA [2]: < 0.2%; NOHA [3]: 3.5%
C/C(=N\O)c1ccc(Cl)cc1	< 0.2%	
N/C(=N/c1cccc(N)c1)NO	3.5%	NOHA [2]: 6.5%; NOHA [3]: 2.5%
COc1ccccc1/N=C(/N)NO	5%	

SMILES	NOHA [1]	also measured
N/C(=N/c1ccc(CC(=O)O)cc1)NO	< 0.2%	
N/C(=N\O)N1CCc2ccccc2C1	< 0.2%	
N/C(=N/c1ccc([N+](=O)[O-])cc1)NO	2%	
COc1ccc(/C(C)=N/O)cc1	< 0.2%	
COc1ccc(/C=N/O)cc1	< 0.2%	
Cc1ccc(NC(=N)NO)cc1	17.5%	k cat [4]: 4.92 s⁻¹; NOHA [2]: < 0.2%; NOHA [3]: < 0.2%
N/C(=N\O)c1ccc(Cl)cc1	< 0.2%	
N/C(=N/c1ccc(C(F)(F)F)cc1)NO	0.5%	
CC(C)(C)c1ccc(NC(=N)NO)cc1		NOHA [5]: < 0.2%
N/C(=N\O)NCCc1ccccc1	6%	
N=C(NO)Nc1ccccc1	20%	k cat [4]: 2.17 s⁻¹; NOHA [2]: < 0.2%; NOHA [3]: 1.5%
N/C(=N/c1ccsc1)NO	9.5%	k cat [4]: 0.667 s⁻¹
CC(C(=O)O)c1ccc(NC(=N)NO)cc1 (stereo not given)	< 0.2%	
N=C(NO)Nc1ccc(Cl)cc1	13%	k cat [6]: 1.63 s⁻¹; NOHA [2]: < 0.2%; NOHA [3]: < 0.2%
N/C(=N/c1ccc(N)cc1)NO	8%	NOHA [2]: < 0.2%; NOHA [3]: 4.5%
N/C(=N/c1ccc(Br)cc1)NO	7.5%	
N/C(=N/c1cccc(Cl)c1)NO	5%	
N/C(=N/CCCC(N)C(=O)O)NO (stereo not given)		k cat [4]: 7.08 s⁻¹; Activity (nM (nM of NOS)) [7]: 425; Activity (nM (nM of NOS)) [2]: 65; Activity (nM (nM of NOS)) [3]: 130

Reference: ChEMBL document CHEMBL1135725, “N-Aryl N'-hydroxyguanidines, a new class of NO-donors after selective oxidation by nitric oxide synthases: structure-activity relationship” (J Med Chem, 2002)
